# Screening data deposited in PubChem BioAssay by several laboratories.
# Shown are actives, neighbours in structure and some others; about 1.5% of the full set was active somewhere.
# Jurkat NFkB inh = inhibitors of induced NF-kB luciferase reporter, primary screen, TCR NF-kB activation inhibitor project, cell-based, luminescence, uHTS | 0.53% of 330,000 active | inhibition, % at 4 µM | AID 435003, 2010 | Jurkat, PMA/ionomycin-induced NF-kB luciferase reporter; in the data active means inhibition above about 50%
# GalR3 antagonist = GalR3 antagonists in HEK293 cells, primary screen, cell-based, fluorescence readout | Galanin receptor type 3 (Homo sapiens), O60755 | HEK293 GalR3-CNG cAMP membrane potential fluorescence; galR3 body fused to GalR1 C-terminus | 0.44% of 360,000 active | AID 651719, 2012 | inhibition, % at 3 µM;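 active means inhibition above the screen-wide average plus 3 SD, cut at about 13% in these data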;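 further: forskolin and galanin both at EC90 stimulate the cells; cAMP rise reported by CNG channel membrane potential dye signal; 0% = forskolin plus galanin with DMSO and 100% = forskolin alone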
# Target sequence (O60755 1-299 limits assumed): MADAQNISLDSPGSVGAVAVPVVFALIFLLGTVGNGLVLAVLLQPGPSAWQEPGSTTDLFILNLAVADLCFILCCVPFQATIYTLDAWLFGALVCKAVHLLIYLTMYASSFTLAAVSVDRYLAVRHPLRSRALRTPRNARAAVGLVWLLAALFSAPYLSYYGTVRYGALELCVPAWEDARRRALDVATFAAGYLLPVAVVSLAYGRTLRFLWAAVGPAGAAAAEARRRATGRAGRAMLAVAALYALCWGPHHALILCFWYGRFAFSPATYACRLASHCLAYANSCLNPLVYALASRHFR
# 697 NFkB inh = inhibitors of PMA/ionomycin-induced NF-kB reporter, 697 cells, primary screen, B-cell NF-kB inhibitor project, cell-based, luminescence, uHTS | AID 435022, 2010 | inhibition, % at 4 µM | 697 B-cell NF-kB luciferase reporter, 16 h | 0.33% of 330,000 active; in the data active means inhibition above about 35%
# GASC-1 inh = inhibitors of GASC-1 histone demethylase, primary screen, biochemical, fluorescence, DELFIA europium; Lysine-specific demethylase 4C (Homo sapiens), Q9H3R0; GST-JMJD2C(1-420) H3K9me3 demethylation; inhibition, % at 2.35 µM; 0.069% of 330,000 active; AID 2099, 2009;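 active means more than half of a compound's replicate wells show inhibition beyond 50%, single wells judged on their own value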;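 further: signal counts dimethyl H3K9 product captured on neutravidin plate; 0% = median of DMSO wells and 100% = 0.3 times that DMSO median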
# NR2E3 ag-1 = NR2E3 agonists in two-hybrid cells, primary screen, cell-based, luminescence, CHO-S, Gal4-NCOR/VP16-NR2E3; inhibition of corepressor binding, % at 3.98 µM; 0.35% of 360,000 active; Photoreceptor-specific nuclear receptor (Homo sapiens), Q9Y5X4; AID 602229, 2012; luciferase;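 active means inhibition above the mean of all tested compounds plus 3 SD, cut at about 70% in these data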;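 further: 0% = DMSO with NR2E3 transfected cells and 100% = cells lacking NR2E3 construct; higher means lower luciferase signal from less NR2E3 corepressor binding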
# Target sequence (Q9Y5X4 whole entry, looked up, the tested form may be a part): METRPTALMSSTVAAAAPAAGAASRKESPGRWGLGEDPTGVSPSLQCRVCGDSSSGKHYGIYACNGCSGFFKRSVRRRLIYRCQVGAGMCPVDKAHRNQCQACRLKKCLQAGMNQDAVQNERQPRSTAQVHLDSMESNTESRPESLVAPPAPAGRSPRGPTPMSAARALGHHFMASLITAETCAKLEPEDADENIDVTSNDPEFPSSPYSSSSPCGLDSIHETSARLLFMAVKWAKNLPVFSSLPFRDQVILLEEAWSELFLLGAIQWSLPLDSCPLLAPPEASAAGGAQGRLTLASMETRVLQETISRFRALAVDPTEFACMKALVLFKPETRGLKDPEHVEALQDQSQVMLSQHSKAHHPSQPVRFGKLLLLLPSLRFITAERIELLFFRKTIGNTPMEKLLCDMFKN
# NR2E3 ag-2 = inhibitors of NR2E3-RetCOR corepressor binding, primary screen, NR2E3 agonist project, biochemical, TR-FRET, GST-NR2E3, biotin-RetCOR. Photoreceptor-specific nuclear receptor (Homo sapiens), Q9Y5X4. 1536-well. inhibition of corepressor binding, % at 4.78 µM. 0.12% of 320,000 active;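 active means percent inhibition above the cutoff of mean plus 3 SD of all tested compounds, set per screening campaign, cut at about 20% in these data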;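 further: 0% = DMSO wells and 100% = biotin wells as full block of FRET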
#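 Test system – NR2E3–RetCOR corepressor complex · Quantity – NR2E3 fusion 1.35 nM · Buffer or medium – Tris pH 7.5 · Incubation – Compound–protein incubation for 5 h at 4 °C · Technique – TR-FRET, Eu(K)-anti-GST donor, streptavidin-D2 acceptor, ex 340, em 617/671 nm · Evaluation – percent inhibition of 671/617 nm emission ratio versus biotin and DMSO controls · Plate – 1536-well format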
# NR2E3 ag conf = NR2E3 agonist confirmation in cells, cell-based, luminescence, CHO-S two-hybrid; shares compounds with NR2E3 ag-1; CHO-S mammalian two-hybrid NR2E3-NCOR, luciferase luminescence; inhibition, % at 3.98 µM; 51% of 2,300 active; AID 624378, 2012;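 active means average inhibition above a cutoff equal to the mean inhibition of all tested compounds plus one SD, cut at about 70% in these data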;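 further: 0% = DMSO in NR2E3 cells and 100% = DMSO in cells lacking NR2E3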
# GAL4-VP16 luc = GAL4-VP16 reporter modulators, confirmation, counter-screen for NR2E3 agonist project, cell-based, luminescence, CHO-S, high throughput. shares compounds with NR2E3 ag-1. CHO-S GAL4-VP16 luciferase reporter. AID 624379, 2012. 29% of 2,300 active. inhibition, % at 3.98 µM;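 active means mean inhibition above a cutoff equal to the average over all tested compounds plus one standard deviation, cut at about 70% in these data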;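 further: luciferase from a UAS reporter driven by GAL4-VP16 transactivation; 0% = DMSO with VP16-transfected cells and 100% = DMSO with cells lacking VP16; higher means less reporter light so more repression of VP16 activity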
# The depositor's hits bear a star; x = no result shown.
SMILES,Jurkat NFkB inh,GalR3 antagonist,697 NFkB inh,GASC-1 inh,NR2E3 ag-1,NR2E3 ag-2,NR2E3 ag conf,GAL4-VP16 luc
C/C(=N\NC1=NCCN1)c1ccccc1,-16,-7,4,-3,-5,1,x,x
O=C(CN1CCN(C(=O)CCC(=O)N2CCC(c3ccccc3)=N2)CC1)Nc1ccc(F)cc1,-5,-3,1,x,35,x,x,x
O=C(C1CC1)N1CCc2cc(S(=O)(=O)NCC3COc4ccccc4O3)ccc21 (configuration not stated),-5,-5,-11,2,56,2,54,55
Cc1cccc(N/C=C/C(=O)c2ccc(Cl)cc2)c1,-136,-3,-154,5,-107,0,x,x
NS(=O)(=O)c1ccc(CCNc2nn3c(-c4cccc(OC(F)(F)F)c4)cnc3s2)cc1,x,4,x,x,94*,x,90*,53
COc1ccc(Nc2cc(C)nc(NCc3ccccc3)n2)cc1,35,-9,-18,-2,68,3,86*,66
CCCNC(=O)c1cc(C2CCCN(S(=O)(=O)c3cccc4cccnc34)C2)on1 (configuration not stated),x,-4,x,x,7,x,x,x
CCSc1nsc(NC(=O)Nc2ccccc2F)n1,-44,-14,-92,-1,-175,-6,x,x
O=C(OCC12CC3CC(CC(C3)C1)C2)c1ccc(NCc2cc(O)ccc2O)cc1,x,2,x,x,74*,x,67,5
COc1cccc(/C=C2\SC(=S)N(CCCC(=O)Nc3cccc(C(=O)O)c3)C2=O)c1,x,x,x,x,68,x,23,58
CCOc1ccc(NS(=O)(=O)c2ccc3c(c2)N(C(C)=O)CCS3)cc1,-1,-9,-11,1,55,3,7,13
CNC(=S)NN=C(C)c1ccc(OC)cc1O,x,-2,x,x,72*,x,-2,13
Cc1ccc(NS(=O)(=O)c2ccc3c(c2)n(C)c(=O)n3C)c(C)c1,7,-9,-2,3,14,0,x,x
S=c1[nH]nc(-c2cc(-c3ccsc3)n[nH]2)n1-c1cccc2ccccc12,2,4,-14,10,49,2,18,-17
C=CC(=O)N1C/C(=C/c2ccc(F)cc2)C(=O)/C(=C\c2ccc(F)cc2)C1,x,-2,x,x,58,x,55,36
CN(C(=O)COC(=O)COc1ccc(Cl)cc1Cl)c1c(N)n(Cc2ccccc2)c(=O)[nH]c1=O,19,0,9,12,-15,1,x,x
COc1ccc(-c2coc3c(C(=O)NCCN4CCOCC4)cccc23)c(C)c1,x,-6,x,x,-11,x,x,x
CN(Cc1ccccc1)c1nc(-c2ccc([N+](=O)[O-])cc2)nc2ccccc12,-9,-2,-1,3,-16,-3,x,x
OC[C@@H]1CN(Cc2ccc(-c3ccccc3)cc2)C[C@H](n2cnc3c(Nc4ccccc4)ncnc32)O1,x,-8,x,x,50,x,76*,51
COc1cccc(C=Nc2ccc3c(c2)OCCO3)c1O,6,x,-16,60,74*,1,-18,-24
CCOC(=O)c1cc(S(=O)(=O)Nc2cccc(OC)c2)cn1C,13,-6,-13,-1,54,0,25,28
O=C(COc1cccc2ccccc12)Nc1ccc(Cl)cc1C(=O)O,x,-3,x,3,78*,1,95*,55
CC(=O)c1cccc(NS(=O)(=O)c2ccc(-c3cnc(C4CC4)o3)cc2)c1,43,4,16,-4,101*,1,95*,82*
O=C(NC(=O)N1CCN(c2cccc(Cl)c2)CC1)c1ccccc1,5,-7,15,11,51,-2,85*,35
COc1ccc(/C=C2\SC(=O)N(CCCC(=O)Nc3ccc(C(=O)O)cc3)C2=O)cc1,x,-5,x,x,88*,x,85*,92*
SMILES,Jurkat NFkB inh,GalR3 antagonist,697 NFkB inh,GASC-1 inh,NR2E3 ag-1,NR2E3 ag-2,NR2E3 ag conf,GAL4-VP16 luc
Cc1cc(C(=O)N/N=C/c2c(C)nn(-c3ccccc3)c2C)n[nH]1,7,-4,-1,15,-3,-2,x,x
CC/C(=N\NC(=S)Nc1cccc(C)c1)c1ccccc1,-21,0,-7,11,27,1,x,x
Cc1ccccc1S(=O)(=O)N1[C@@H](c2ccc(Br)cc2)C(C(=O)O)=CC[C@H]1c1ccc(Cl)cc1,0,-7,7,x,79*,x,38,14
CCCCN(C(C)=O)c1ccc2c(c1)C1CC2CCN1C(=O)OCc1ccccc1 (configuration not stated),x,-10,x,x,68,x,91*,69
CN1CCN(NC(=O)CSc2ccc(Cl)cc2Cl)CC1,-12,-3,-2,-1,-15,0,x,x
COc1ccc2oc(C(=O)NCc3cc(OC)c(OC)cc3OC)c(C)c2c1,-1,1,-11,-33,75*,3,43,53
O=C(CCCN1C(=O)/C(=C/c2ccccc2Cl)SC1=S)NCCCN1CCOCC1,-9,2,34,4,78*,2,-18,63
Cc1ccc(SCCNC(=S)Nc2cc(C)cc(C)c2)cc1,-3,-1,28,0,55,0,19,29
CCn1c(Cl)c(C=O)s/c1=N\S(=O)(=O)c1ccccc1,5,0,-81,-10,53,-3,24,15
O=C(C1=C(O)C(=O)N(CCN2CCOCC2)C1c1ccco1)c1cc2ccccc2o1 (configuration not stated),-3,-7,4,10,-10,14,x,x
CCOC(=O)Nc1sc(C)nc1-c1ccccc1,-5,-4,-11,-2,-11,6,x,x
NC(=S)NN=Cc1nccc2ccccc12,x,-1,x,x,75*,x,15,-17
O/N=C/c1ccccc1OCc1ccccc1Cl,-4,-2,-29,23,-34,6,x,x
